According to paper PMC5599994 (Clinical Pharmacology in Drug Development, 2017):
Where “and” joins values, the source holds several entries; their conditions need not be identical. Equal entries are not always repeated.

How the values were obtained:
[1] = type: in vivo, human; conditions: plasma; midazolam 7.5 mg oral single dose alone, day 1
[2] = tested on: CYP3A4; assay: Clinical drug-drug interaction: ratio; type: in vivo, human; conditions: (midazolam + tenapanor)/midazolam; tenapanor 15 mg twice daily; healthy volunteers
[3] = patients with CKD stage 5D on dialysis; in 387 of 390 serum samples; cited from earlier work
[4] = tested on: CYP3A4/5; type: in vitro ADME; conditions: human, human liver microsomes, probe midazolam 3 μM (1-OH-midazolam formation)
Method in brief: (§1)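 A cocktail at or below KM was incubated 5 min at 37°C with NADPH in 150-donor pooled human liver microsomes: phenacetin 30 μM (CYP1A2), diclofenac 10 μM (CYP2C9), (S)-mephenytoin 35 μM (CYP2C19), bufuralol 5 μM (CYP2D6), midazolam 3 μM (CYP3A4/5). Test compound was run at 0.1–30 μM (six levels), in triplicate. TCA quench, then LC-MS/MS (MRM) of metabolites. IC50 was fitted from % of DMSO-control activity versus log concentration; inhibition only at top concentration was reported as >30 μM.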

[5] = molecular target: T1, CYP2C8 (Homo sapiens, UniProt P10632); assay: Reversible CYP inhibition in human liver microsomes, amodiaquine marker; type: in vitro ADME
T1 sequence (P10632 1-490): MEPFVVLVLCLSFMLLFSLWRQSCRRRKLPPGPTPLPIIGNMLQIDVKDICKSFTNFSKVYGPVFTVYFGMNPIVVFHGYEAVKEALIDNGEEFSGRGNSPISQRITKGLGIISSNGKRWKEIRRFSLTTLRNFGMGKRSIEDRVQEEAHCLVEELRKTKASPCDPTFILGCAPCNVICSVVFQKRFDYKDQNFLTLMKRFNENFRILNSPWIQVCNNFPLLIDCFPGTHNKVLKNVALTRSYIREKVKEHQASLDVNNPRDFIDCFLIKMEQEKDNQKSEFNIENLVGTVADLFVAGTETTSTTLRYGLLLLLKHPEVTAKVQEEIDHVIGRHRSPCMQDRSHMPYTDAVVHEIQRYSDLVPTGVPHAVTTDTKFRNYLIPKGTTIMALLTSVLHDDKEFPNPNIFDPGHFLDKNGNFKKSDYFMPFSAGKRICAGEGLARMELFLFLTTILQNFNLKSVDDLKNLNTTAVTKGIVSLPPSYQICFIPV
Method in brief: (§2)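 Pooled human liver microsomes (150 donors) with NADPH, 10 min at 37°C, using a substrate cocktail at or below KM: bupropion 80 μM (CYP2B6), amodiaquine 2 μM (CYP2C8), nifedipine 25 μM. Test compound was run at six levels, 0.1–30 μM, in triplicate. TCA quench, then metabolite by LC-MS/MS (MRM). IC50 came from a fit of % DMSO-control activity against log concentration; inhibition only at 30 μM was reported as >30 μM.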

[6] = tested on: CYP3A4 mRNA; conditions: HepaRG, 24 hours
[7] = tested on: CYP1A2 mRNA; assay: CYP mRNA induction in HepaRG cell cultures; type: in vitro ADME, human; conditions: 24 hours
[8] = tested on: HepaRG cells; assay: Cytotoxicity in the HepaRG induction experiments; type: cell-based, human
[9] = molecular target: T2, CYP1A2 (Homo sapiens, UniProt P05177); assay: Reversible CYP inhibition in human liver microsomes, phenacetin marker; type: in vitro ADME; conditions: probe phenacetin 30 μM (paracetamol formation)
T2 sequence (P05177 1-516): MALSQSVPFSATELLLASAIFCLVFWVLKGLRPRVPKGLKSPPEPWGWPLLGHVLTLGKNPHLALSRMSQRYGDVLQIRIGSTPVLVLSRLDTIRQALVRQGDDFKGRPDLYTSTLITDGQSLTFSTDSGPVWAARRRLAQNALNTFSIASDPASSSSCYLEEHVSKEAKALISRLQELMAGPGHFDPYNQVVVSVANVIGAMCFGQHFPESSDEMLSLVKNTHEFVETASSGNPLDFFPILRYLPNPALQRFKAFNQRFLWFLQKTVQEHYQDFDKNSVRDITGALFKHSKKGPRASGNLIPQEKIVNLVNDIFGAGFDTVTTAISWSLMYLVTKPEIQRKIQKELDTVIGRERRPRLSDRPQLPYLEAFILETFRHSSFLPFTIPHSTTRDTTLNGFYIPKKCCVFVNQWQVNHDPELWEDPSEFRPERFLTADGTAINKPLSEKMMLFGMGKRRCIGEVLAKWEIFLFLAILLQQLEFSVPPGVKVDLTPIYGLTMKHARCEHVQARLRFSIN
Method in brief: as §1

[10] = molecular target: CYP2C9 (Homo sapiens, UniProt P11712); assay: Reversible CYP inhibition in human liver microsomes, diclofenac marker; type: in vitro ADME
Method in brief: as §1

[11] = molecular target: T3, CYP2B6 (Homo sapiens, UniProt P20813); assay: Reversible CYP inhibition in human liver microsomes, bupropion marker; type: in vitro ADME
T3 sequence (P20813 1-491): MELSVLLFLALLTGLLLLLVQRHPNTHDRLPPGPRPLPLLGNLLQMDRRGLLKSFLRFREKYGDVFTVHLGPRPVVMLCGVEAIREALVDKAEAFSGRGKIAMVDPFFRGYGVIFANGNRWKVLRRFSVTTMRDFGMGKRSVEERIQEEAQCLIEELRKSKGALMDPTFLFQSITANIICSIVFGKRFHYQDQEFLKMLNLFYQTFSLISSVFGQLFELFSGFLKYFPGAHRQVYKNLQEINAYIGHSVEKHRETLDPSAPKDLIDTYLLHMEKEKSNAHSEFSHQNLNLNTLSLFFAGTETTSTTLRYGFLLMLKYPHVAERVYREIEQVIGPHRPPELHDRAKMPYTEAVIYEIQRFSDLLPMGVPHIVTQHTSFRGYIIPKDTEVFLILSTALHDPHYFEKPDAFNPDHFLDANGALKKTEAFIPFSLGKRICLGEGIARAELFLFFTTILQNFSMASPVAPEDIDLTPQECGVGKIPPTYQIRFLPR
Method in brief: as §2

[12] = molecular target: CYP2C19 (Homo sapiens, UniProt P33261); assay: Reversible CYP inhibition in human liver microsomes; type: in vitro ADME
Method in brief: as §1

[13] = tested on: CYP2B6 mRNA; assay: CYP mRNA induction in HepaRG cell cultures; type: in vitro ADME, human; conditions: 24 hours; for maximal increase in CYP2B6 mRNA levels relative to vehicle control: positive controls
[14] = Safety and tolerability; type: in vivo, human
[15] = molecular target: CYP2D6 (Homo sapiens, UniProt P10635); assay: Reversible CYP inhibition in human liver microsomes, bufuralol marker; type: in vitro ADME
Method in brief: as §1

[16] = concentrations of up to 20 μM, all experiments
[17] = tenapanor 15 mg twice daily alone

CYP2C19, sequence (P33261 whole entry): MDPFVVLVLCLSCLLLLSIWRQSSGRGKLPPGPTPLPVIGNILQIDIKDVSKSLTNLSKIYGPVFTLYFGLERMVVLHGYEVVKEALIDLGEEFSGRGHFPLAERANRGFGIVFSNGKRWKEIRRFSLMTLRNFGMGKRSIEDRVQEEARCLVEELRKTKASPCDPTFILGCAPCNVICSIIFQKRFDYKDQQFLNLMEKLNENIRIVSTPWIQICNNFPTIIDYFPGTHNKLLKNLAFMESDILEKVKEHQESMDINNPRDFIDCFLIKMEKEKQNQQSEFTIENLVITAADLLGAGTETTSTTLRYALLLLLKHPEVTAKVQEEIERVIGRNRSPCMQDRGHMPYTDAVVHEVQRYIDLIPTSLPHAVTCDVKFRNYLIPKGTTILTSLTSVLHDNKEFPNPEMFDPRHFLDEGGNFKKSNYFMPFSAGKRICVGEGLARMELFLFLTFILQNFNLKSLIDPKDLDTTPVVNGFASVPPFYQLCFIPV
CYP2C9, sequence (P11712 whole entry): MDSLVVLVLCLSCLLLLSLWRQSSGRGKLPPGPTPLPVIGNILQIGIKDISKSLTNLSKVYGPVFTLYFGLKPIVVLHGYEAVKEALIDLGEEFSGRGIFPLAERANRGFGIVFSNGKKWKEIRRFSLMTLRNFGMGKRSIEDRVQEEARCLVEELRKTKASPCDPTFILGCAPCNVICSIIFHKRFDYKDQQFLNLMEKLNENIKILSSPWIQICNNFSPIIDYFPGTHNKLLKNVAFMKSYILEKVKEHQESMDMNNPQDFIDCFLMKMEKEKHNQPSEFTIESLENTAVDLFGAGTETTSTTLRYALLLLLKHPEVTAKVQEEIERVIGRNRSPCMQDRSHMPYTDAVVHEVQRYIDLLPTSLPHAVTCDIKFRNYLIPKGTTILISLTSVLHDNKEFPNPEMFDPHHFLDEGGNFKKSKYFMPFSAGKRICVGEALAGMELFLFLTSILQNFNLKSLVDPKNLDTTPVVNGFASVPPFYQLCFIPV
CYP2D6, sequence (P10635 whole entry): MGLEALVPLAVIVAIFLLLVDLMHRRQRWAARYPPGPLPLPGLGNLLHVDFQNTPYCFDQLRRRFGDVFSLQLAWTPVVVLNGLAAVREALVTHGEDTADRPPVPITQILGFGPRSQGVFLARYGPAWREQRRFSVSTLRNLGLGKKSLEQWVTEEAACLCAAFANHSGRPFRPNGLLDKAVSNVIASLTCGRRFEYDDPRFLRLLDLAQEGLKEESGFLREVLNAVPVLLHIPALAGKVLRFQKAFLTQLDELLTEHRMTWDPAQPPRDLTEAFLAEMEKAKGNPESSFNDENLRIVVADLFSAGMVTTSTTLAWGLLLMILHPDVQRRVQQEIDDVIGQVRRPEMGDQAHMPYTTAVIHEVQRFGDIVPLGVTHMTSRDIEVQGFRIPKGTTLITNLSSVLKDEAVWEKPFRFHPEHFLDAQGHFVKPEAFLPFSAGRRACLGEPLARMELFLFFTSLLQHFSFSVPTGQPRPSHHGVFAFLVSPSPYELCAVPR

Compound: OCc1ncc2n1-c1ccc(Cl)cc1C(c1ccccc1F)=NC2 [1‐OH‐midazolam]
- AUC0-t, arithmetic mean (SD) [1]: 52.1 (29.7) ng·h/mL
- AUC0-t, geometric mean (GCV%) [1]: 47.2 (43.1) ng·h/mL
- AUC, arithmetic mean (SD) [1]: 54.1 (31.6) ng·h/mL
- AUC, geometric mean (GCV%) [1]: 48.8 (43.6) ng·h/mL
- Cmax, arithmetic mean (SD) [1]: 26.6 (12.0) ng/mL
- Cmax, geometric mean (GCV%) [1]: 24.1 (47.8) ng/mL
- t1/2, arithmetic mean (SD) [1]: 5.14 (2.22) h
- t1/2, geometric mean (GCV%) [1]: 4.64 (50.0) h
- tmax, median (range) [1]: 0.50 (0.25‐0.55) h
- AUC0-t ratio (90%CI), geometric least-squares means [2]: 110 (104‐116) %
- AUC ratio (90%CI), geometric least-squares means [2]: 110 (103‐116) %
- Cmax ratio (90%CI), geometric least-squares means [2]: 103 (87.2‐122) %

Compound: CN1Cc2c(Cl)cc(Cl)cc2[C@H](c2cccc(S(=O)(=O)NCCOCCOCCNC(=O)NCCCCNC(=O)NCCOCCOCCNS(=O)(=O)c3cccc([C@@H]4CN(C)Cc5c(Cl)cc(Cl)cc54)c3)c2)C1 [Tenapanor]
- serum tenapanor [3]: below the limit of quantification
- IC50 at 5 min [4]: 0.402 ± 0.032 µM
- IC50 [5]: 10.4 ± 3 µM
- CYP3A4 mRNA induction as % of the positive control response ([6]; 1 of 4 experiments): 16.8%
- induction of CYP3A4 mRNA expression ([6]; 1 of 4 experiments): up to 5.85 fold
- influence on CYP3A4 mRNA levels ([6]; 3 of 4 experiments): not observed to influence
- induction of CYP1A2 mRNA expression [7, 16]: did not induce
- cytotoxicity to HepaRG cells ([8]; 20 μM): not
- cytotoxicity to HepaRG cells ([8]; 50 μM): cytotoxic
- IC50 at 5 min [9]: > 30 µM
- IC50 [10]: 14.2 ± 3.2 µM
- IC50 [11]: 15.4 ± 7.5 µM
- IC50 [12]: > 30 µM
- Tenapanor IC50 (n = 3) ([12]; human liver microsomes, S-mephenytoin 35 μM to 4-OH-mephenytoin): No IC50 could be determined
- induction of CYP2B6 mRNA expression [13, 16]: did not induce
- volunteers reporting at least 1 AE ([14]; healthy volunteers): 9/27
- abdominal pain [14, 17]: 1 n
- abnormal gastrointestinal sounds [14, 17]: 2 n
- defecation urgency [14, 17]: 1 n
- dizziness [14, 17]: 2 n
- hypertrophy of tongue papillae [14, 17]: 1 n
- gastrointestinal disorders ([14]; tenapanor 15 mg twice daily alone, of the 9 volunteers who reported AEs): 5 volunteers
- IC50 [15]: 3.26 ± 0.54 µM

Compound: CCC1(c2ccccc2)C(=O)NC(=O)NC1=O [phenobarbital]
- maximal increase in CYP2B6 mRNA levels relative to vehicle control [13]: 17.0 fold

Compound: Cc1ncc2n1-c1ccc(Cl)cc1C(c1ccccc1F)=NC2 [Midazolam, midazolam, reference compound]
- tmax, median (range) [1]: 0.50 (0.25‐0.55) h
- AUC0-t ratio (90%CI), geometric least-squares means [2]: 106 (100‐113) %
- AUC ratio (90%CI), geometric least-squares means [2]: 107% and 107 (101‐113) %
- Cmax ratio (90%CI), geometric least-squares means [2]: 104% and 104 (89.6‐122) %
- somnolence ([14]; healthy volunteers): 27/28
- volunteers reporting at least 1 AE ([14]; healthy volunteers): 27/28

Compound: COc1ccc2[nH]c([S+]([O-])Cc3ncc(C)c(OC)c3C)nc2c1 (centres unmarked) [omeprazole, reference compound]
- maximal increase in CYP1A2 mRNA levels relative to vehicle control ([7]; positive control): 32.0 fold

Compound: Clc1ccc(-c2nc3sccn3c2C=NOCc2ccc(Cl)c(Cl)c2)cc1 [CITCO, 6‐[4‐chlorophenyl]imidazo[2,1‐b][1,3]thiazole‐5‐carbaldehyde O‐[3,4‐dichlorobenzyl]oxime]
- maximal increase in CYP2B6 mRNA levels relative to vehicle control [13]: 13.2 fold

Compound: Cc1ncc2n1-c1ccc(Cl)cc1C(c1ccccc1F)=NC2O (centres unmarked) [4‐OH‐midazolam]
- AUC0-t, arithmetic mean (SD) [1]: 5.65 (1.50) ng·h/mL
- AUC0-t, geometric mean (GCV%) [1]: 5.47 (26.9) ng·h/mL
- AUC, arithmetic mean (SD) [1]: 6.14 (1.56) ng·h/mL
- AUC, geometric mean (GCV%) [1]: 5.96 (25.3) ng·h/mL
- Cmax, arithmetic mean (SD) [1]: 2.11 (0.757) ng/mL
- Cmax, geometric mean (GCV%) [1]: 1.99 (37.6) ng/mL
- t1/2, arithmetic mean (SD) [1]: 2.48 (0.820) h
- t1/2, geometric mean (GCV%) [1]: 2.37 (30.2) h
- tmax, median (range) [1]: 0.50 (0.25‐1.02) h
- AUC0-t ratio (90%CI), geometric least-squares means [2]: 106 (99.1‐113) %
- AUC ratio (90%CI), geometric least-squares means [2]: 105 (98.7‐111) %
- Cmax ratio (90%CI), geometric least-squares means [2]: 105 (90.5‐122) %
